Test results reported in ChEMBL document CHEMBL1122646, “Synthesis of pyridine derivatives of L-phenylalanine as antisickling reagents” (1984).

Assays:
Format in all cases: functional
[1] = Antisickling activity and percentage of cells sickled after incubation in 3 mM solution under oxygen content 20.1% was reported at normal atmospheric pressure.
How it was run: (§1)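 Washed homozygous SS erythrocytes (HbF <8%, MCHC 33.5 g %, stored 4 °C, used within 24 h) at 1.0% hematocrit in PBS pH 7.2 (295 mosmol/kg, 0.5% w/v BSA) with 3 mM compound. Incubated 1 h at 37 °C with rotation. Cells were air-exposed 10 min, deoxygenated with 4.06% O2/4.4% CO2/N2, or deoxygenated with N2 alone. PO2 measured, then anaerobic fixation, 30 min RT.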

[2] = Antisickling activity and percentage of cells sickled after incubation in 3 mM solution under oxygen content 4.06% was reported at 30.8 mm of Hg pressure.; how it was run: as §1
[3] = Aantisickling activity and percentage of cells sickled after incubation in 3 mM solution under oxygen content 0.0% was reported.; how it was run: as §1
[4] = Effect of 3 mM of compound on homozygous sickle cells at a total oxygen saturation of 47% and estimates of volume fraction of HbS polymer present was determined.
How it was run: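 Homozygous SS cells (MCHC 33.9 g %) at 1% Hct with 3 mM compound, deoxygenated at 37 °C with 4.06% O2 gas (47% total O2 saturation per O2 affinity curve in PBS pH 7.392). Suspension forced through a 5-μm polycarbonate membrane at 3.1 cmHg. Passed cells weighed after 5-6 min, corrected for interstitial solvent with 3H-methoxyinulin. R = deoxygenated/oxygenated recovered weight. fp calculated with Cp 0.69 g/cm3 and Cs0 0.164 g/cm3.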

[5] = Antisickling activity and change in mean corpuscular hemoglobin ratio was reported at a concentration of 1.35 mM.
How it was run: (§2)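 Erythrocytes incubated with compound as in the morphological assay (PBS pH 7.2, 295 mosmol/kg, 0.5% BSA, 37 °C) but at 10% hematocrit. Triplicate readings on each of three aliquots taken 1 to 3 h after exposure. Lysis and cyanomet-Hb conversion, then MCHC read on a Coulter hemoglobinometer. Values averaged over nine measurements and expressed as MCHC0/MCHC.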

[6] = Antisickling activity and change in mean corpuscular hemoglobin ratio was reported at a concentration of 2.55 mM.; how it was run: as §2
[7] = Antisickling activity and change in mean corpuscular hemoglobin ratio was reported at a concentration of 3.65 mM.; how it was run: as §2
[8] = Antisickling activity and change in mean corpuscular hemoglobin ratio was reported at a concentration of 4.80 mM.; how it was run: as §2

Row | Structure (SMILES) | Cells sickled [1] [%] | Cells sickled [2] [%] | Cells sickled [3] [%] | fp [4] | Ratio [5] | Ratio [6] | Ratio [7] | Ratio [8]
1 | Cl.Cl.NC(Cc1ccccc1)C(=O)Nc1ccncc1 (centres undefined) | 10.2 | 25.2 | 70.8 |  |  |  |  | 
2 | Cl.Cl.NC(Cc1ccccc1)C(=O)Nc1cccnc1 (centres undefined) | 11.4 | 23.6 | 59 | 0.24 | 1.05 | 1.07 | 1.13 | 1.17
3 | Cl.Cl.NC(Cc1ccccc1)C(=O)Nc1ccccn1 (centres undefined) | 9.1 | 32.6 | 71.1 | 0.24 | 1.04 | 1.08 | 1.11 | 1.15
